# From ChEMBL document CHEMBL3608216, “Synthesis and evaluation of novel pleuromutilin derivatives with a substituted pyrimidine moiety” (2015)
# Legend:
# Assay type in all cases: functional
# [1] = system: Bacillus subtilis; assay: Antibacterial activity against Bacillus subtilis […] after 24 to 48 hrs by agar dilution method
# In short: (§1)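 Agar dilution per NCCLS. Compounds were dissolved in 15%–30% DMSO in water, serially two-fold diluted in distilled water (11 dilutions) and incorporated into hot Mueller–Hinton agar at a tenfold further dilution. Inocula from blood slants were adjusted to about 10^5–10^6 CFU/mL in 0.90% saline and spotted onto the plates, then incubated at 36.5 °C for 24–48 h. MIC was the lowest concentration giving complete growth inhibition; run in triplicate.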
# [2] = system: Staphylococcus epidermidis; assay: Antibacterial activity against […] Staphylococcus epidermidis ATCC 35984 after 24 to 48 hrs by agar dilution method; conditions: RP62A
# In short: (§2)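 Agar dilution per NCCLS. Compounds at 1.28 mg/mL stock in 15%–30% DMSO/water, two-fold serial dilutions (11 total) in water, mixed 1:10 into hot Mueller-Hinton agar. Inocula from blood slants adjusted to about 10^5–10^6 CFU/mL in 0.90% saline, spotted onto plates, incubated 36.5 °C for 24–48 h. MIC is the lowest concentration giving complete growth inhibition. Run in triplicate.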
# [3] = system: Escherichia coli; assay: Antibacterial activity against Escherichia coli ATCC 25922 after 24 to 48 hrs by agar dilution method; in short: as §1
# [4] = system: Staphylococcus aureus; assay: Antibacterial activity against […] Staphylococcus aureus ATCC 29213 after 24 to 48 hrs by agar dilution method; in short: as §2
# [5] = system: Staphylococcus aureus; assay: Antibacterial activity against […] Staphylococcus aureus in iv dosed neutropenic mouse systemic infection model assessed as increase in mouse survival measured on day 4
# In short: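 Male and female mice made neutropenic with ip cyclophosphamide, 150 mg/kg for four days, then 100 mg/kg one day before inoculation. Infected ip with 0.5 mL MRSA at 10^9 CFU/mL, 10 per group. About 1 h later dosed iv at 2, 3, 4.46, 6.64 and 10 mg/kg in 0.5 mL soybean lecithin:sterile water (1:30). Endpoint was survival at day 4. ED50 calculated by Reed–Muench using the Hill equation.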
SMILES,MIC [1],MIC [2],MIC [3],MIC [4],Activity [5],ED50 ([5]; 96 h)
C=C[C@]1(C)C[C@@H](OC(=O)CSc2nc(N)cc(OC)n2)[C@]2(C)[C@H](C)CC[C@]3(CCC(=O)[C@H]32)[C@@H](C)[C@@H]1O,16 µg/mL,0.5 µg/mL,32 µg/mL,1 µg/mL,,
C=C[C@]1(C)C[C@@H](OC(=O)CSc2nc(O)cc(NC(=O)[C@@H]3CCCCN3)n2)[C@]2(C)[C@H](C)CC[C@]3(CCC(=O)[C@H]32)[C@@H](C)[C@@H]1O,16 µg/mL,1 µg/mL,16 µg/mL,4 µg/mL,,
C=C[C@]1(C)C[C@@H](OC(=O)CSc2nc(O)cc(NC(=O)[C@H]3CCCCN3)n2)[C@]2(C)[C@H](C)CC[C@]3(CCC(=O)[C@H]32)[C@@H](C)[C@@H]1O,16 µg/mL,2 µg/mL,32 µg/mL,8 µg/mL,,
C=C[C@]1(C)C[C@@H](OC(=O)CSCCN(CC)CC)[C@]2(C)[C@H](C)CC[C@]3(CCC(=O)[C@H]32)[C@@H](C)[C@@H]1O.O=C(O)/C=C/C(=O)O [TIAMULIN FUMARATE],32 µg/mL,0.25 µg/mL,8 µg/mL,0.5 µg/mL,Dose-dependent effect,5.95 mg/kg
C=C[C@]1(C)C[C@@H](OC(=O)CSc2nc(O)cc(NC(C)=O)n2)[C@]2(C)[C@H](C)CC[C@]3(CCC(=O)[C@H]32)[C@@H](C)[C@@H]1O,32 µg/mL,,8 µg/mL,,,
C=C[C@]1(C)C[C@@H](OC(=O)CSc2nc(N)cc(O)n2)[C@]2(C)[C@H](C)CC[C@]3(CCC(=O)[C@H]32)[C@@H](C)[C@@H]1O,32 µg/mL,0.125 µg/mL,16 µg/mL,0.25 µg/mL,,
C=C[C@]1(C)C[C@@H](OC(=O)CSc2nc(O)cc(NC(=O)[C@H](N)C(C)C)n2)[C@]2(C)[C@H](C)CC[C@]3(CCC(=O)[C@H]32)[C@@H](C)[C@@H]1O,8 µg/mL,0.125 µg/mL,64 µg/mL,1 µg/mL,,
C=C[C@]1(C)C[C@@H](OC(=O)CSc2nc(O)cc(NC(=O)[C@@H](N)C(C)C)n2)[C@]2(C)[C@H](C)CC[C@]3(CCC(=O)[C@H]32)[C@@H](C)[C@@H]1O,16 µg/mL,0.5 µg/mL,32 µg/mL,2 µg/mL,,
C=C[C@]1(C)C[C@@H](OC(=O)CSc2nc(N)cc(=O)n2C)[C@]2(C)[C@H](C)CC[C@]3(CCC(=O)[C@H]32)[C@@H](C)[C@@H]1O,16 µg/mL,1 µg/mL,32 µg/mL,2 µg/mL,,
